Our source for the Activity, inhibition and IC50 values is ChEMBL document CHEMBL6092129, “Inhibiting SARS-CoV-2 viral entry by targeting spike:ACE2 interaction with O-modified quercetin derivatives” (RSC Med Chem, 2024).

For data set [1], the system named is HK-2. The experiment in a line: Nephrotoxicity against human HK-2 cells at 30.22 ppm incubated for 30 mins by LDH release based CytoTox 96 assay relative to control. The format is toxicity, cell-based. To be noted: hk-2, 0.5 h.
The nature of data set [2]: Hepatotoxicity against human HepG2 cells at 30.22 ppm incubated for 30 mins by LDH release based CytoTox 96 assay relative to control. In kind it is toxicity, cell-based. Particulars: hepg2, 0.5 h.
In data set [3] the target is T1, Spike glycoprotein/Angiotensin-converting enzyme 2 (Severe acute respiratory syndrome coronavirus 2) (UniProt Q9BYF1+P0DTC2). The experiment in a line: Inhibition of SARS CoV-2 S1 RBD/biotinylated ACE2 (unknown origin) protein-protein interaction at 100 uM preincubated with S1 protein for 60 mins followed by addition of ACE2 protein measured after 60 mins by ELISA. Particulars: time 120.0 min. In kind it is protein assay. Put shortly:
(§1)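 SARS-CoV-2 S1 RBD coated at 2 µg/mL (60 min, 37 °C), then blocked with 1% BSA in PBS pH 7.2–7.4 (30 min, 37 °C). Compound (0.8, 4.0, 20.0 or 100.0 µM) incubated 60 min at 37 °C with 0.05% DMSO–PBS vehicle control. Biotin-ACE2 solution (0.5 µg/mL) added for 60 min, then ExtrAvidin-peroxidase (40 min) and OPD (10 min, RT, dark), read at 450 nm. Three trials; IC50 from four-parameter fit (bottom 0, Hill slope 1).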

Data set [4] relates to H9c2. Put plainly: Cardiotoxicity against rat H9c2 cells at 30.22 ppm incubated for 30 mins by LDH release based CytoTox 96 assay relative to control. The format is toxicity, cell-based. To be noted: h9c2, 0.5 h.
In data set [5] the target is T1, Spike glycoprotein/Angiotensin-converting enzyme 2 (Severe acute respiratory syndrome coronavirus 2). Put plainly: Inhibition of SARS CoV-2 S1 RBD/biotinylated ACE2 (unknown origin) protein-protein interaction at 0.8 uM preincubated with S1 protein for 60 mins followed by addition of ACE2 protein measured after 60 mins by ELISA relative to control. In kind it is protein assay. Particulars: time 120.0 min. A digest of the protocol:
as §1

Data set [6] shares this target. Put plainly: (§2) Inhibition of SARS CoV-2 S1 RBD/biotinylated ACE2 (unknown origin) protein-protein interaction preincubated with S1 protein for 60 mins followed by addition of ACE2 protein measured after 60 mins by ELISA. The format is protein assay. To be noted: time 120.0 min. A digest of the protocol:
as §1

In data set [7] the target is Spike glycoprotein/Angiotensin-converting enzyme 2 (Severe acute respiratory syndrome coronavirus 2, UniProt P0DTC2+Q9BYF1). Described as §2. In kind it is protein assay. Put shortly: as §1
Spike glycoprotein/Angiotensin-converting enzyme 2, sequence (Q9BYF1 whole entry, looked up, other chains not shown): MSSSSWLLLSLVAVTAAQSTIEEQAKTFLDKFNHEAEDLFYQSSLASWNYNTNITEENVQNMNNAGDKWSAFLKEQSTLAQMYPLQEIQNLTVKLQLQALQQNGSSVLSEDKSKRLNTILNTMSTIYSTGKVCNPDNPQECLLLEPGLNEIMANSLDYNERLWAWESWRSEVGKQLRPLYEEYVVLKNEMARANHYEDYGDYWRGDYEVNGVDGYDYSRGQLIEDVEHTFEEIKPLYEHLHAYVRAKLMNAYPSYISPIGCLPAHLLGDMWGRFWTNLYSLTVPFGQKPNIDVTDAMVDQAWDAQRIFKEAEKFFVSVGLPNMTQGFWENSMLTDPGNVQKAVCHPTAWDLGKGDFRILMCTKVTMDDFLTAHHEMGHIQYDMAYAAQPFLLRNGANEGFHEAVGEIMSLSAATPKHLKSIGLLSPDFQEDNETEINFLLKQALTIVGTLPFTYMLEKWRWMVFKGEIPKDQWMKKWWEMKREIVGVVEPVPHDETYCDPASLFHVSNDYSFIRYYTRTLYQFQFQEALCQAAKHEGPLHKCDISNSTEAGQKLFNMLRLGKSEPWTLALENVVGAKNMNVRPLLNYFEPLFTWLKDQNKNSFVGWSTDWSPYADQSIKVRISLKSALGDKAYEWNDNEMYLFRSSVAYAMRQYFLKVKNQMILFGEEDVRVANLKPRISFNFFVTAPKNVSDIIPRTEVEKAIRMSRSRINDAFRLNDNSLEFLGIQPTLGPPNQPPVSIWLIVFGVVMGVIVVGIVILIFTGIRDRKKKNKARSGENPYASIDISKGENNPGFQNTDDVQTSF
Data set [8] concerns HK-2. The experiment in a line: Nephrotoxicity against human HK-2 cells at 2.07 ppm incubated for 30 mins by LDH release based CytoTox 96 assay relative to control. In kind it is toxicity, cell-based. To be noted: hk-2, 0.5 h.
Data set [9] deals with H9c2. Put plainly: Cardiotoxicity against rat H9c2 cells at 2.07 ppm incubated for 30 mins by LDH release based CytoTox 96 assay relative to control. The format is toxicity, cell-based. Particulars: h9c2, 0.5 h.
Data set [10] is described as follows: Hepatotoxicity against human HepG2 cells at 2.07 ppm incubated for 30 mins by LDH release based CytoTox 96 assay relative to control. In kind it is toxicity, cell-based. Particulars: hepg2, 0.5 h.
Data set [11] concerns the target T1, Spike glycoprotein/Angiotensin-converting enzyme 2 (Severe acute respiratory syndrome coronavirus 2). Put plainly: Inhibition of SARS CoV-2 S1 RBD/biotinylated ACE2 (unknown origin) protein-protein interaction at 100 uM preincubated with S1 protein for 60 mins followed by addition of ACE2 protein measured after 60 mins by ELISA relative to control. Particulars: time 120.0 min. In kind it is protein assay. Put shortly: as §1

Data set [12] relates to HK-2. The experiment in a line: Nephrotoxicity against human HK-2 cells at 1.03 ppm incubated for 30 mins by LDH release based CytoTox 96 assay relative to control. In kind it is toxicity, cell-based. To be noted: hk-2, 0.5 h.
A short description of data set [13]: Hepatotoxicity against human HepG2 cells at 1.03 ppm incubated for 30 mins by LDH release based CytoTox 96 assay relative to control. The format is toxicity, cell-based. Particulars: hepg2, 0.5 h.
The test system of data set [14] is H9c2. The experiment in a line: Cardiotoxicity against rat H9c2 cells at 1.03 ppm incubated for 30 mins by LDH release based CytoTox 96 assay relative to control. In kind it is toxicity, cell-based. To be noted: h9c2, 0.5 h.
Data set [15] in a line: Hepatotoxicity against human HepG2 cells at 4.71 ppm incubated for 30 mins by LDH release based CytoTox 96 assay relative to control. To be noted: hepg2, 0.5 h. In kind it is toxicity, cell-based.
Data set [16] concerns H9c2. Put plainly: Cardiotoxicity against rat H9c2 cells at 4.71 ppm incubated for 30 mins by LDH release based CytoTox 96 assay relative to control. The format is toxicity, cell-based. Particulars: h9c2, 0.5 h.
The subject of data set [17] is HK-2. Put plainly: Nephrotoxicity against human HK-2 cells at 4.71 ppm incubated for 30 mins by LDH release based CytoTox 96 assay relative to control. The format is toxicity, cell-based. Particulars: hk-2, 0.5 h.
The test system of data set [18] is H9c2. The experiment in a line: Cardiotoxicity against rat H9c2 cells at 12.09 ppm incubated for 30 mins by LDH release based CytoTox 96 assay relative to control. The format is toxicity, cell-based. To be noted: h9c2, 0.5 h.
Data set [19] can be described thus: Hepatotoxicity against human HepG2 cells at 12.09 ppm incubated for 30 mins by LDH release based CytoTox 96 assay relative to control. Particulars: hepg2, 0.5 h. In kind it is toxicity, cell-based.
The test system of data set [20] is HK-2. Put plainly: Nephrotoxicity against human HK-2 cells at 12.09 ppm incubated for 30 mins by LDH release based CytoTox 96 assay relative to control. The format is toxicity, cell-based. To be noted: hk-2, 0.5 h.
Data set [21] has as its system HK-2. Put plainly: Nephrotoxicity against human HK-2 cells at 1.54 ppm incubated for 30 mins by LDH release based CytoTox 96 assay relative to control. The format is toxicity, cell-based. Particulars: hk-2, 0.5 h.
Data set [22] is described as follows: Hepatotoxicity against human HepG2 cells at 1.54 ppm incubated for 30 mins by LDH release based CytoTox 96 assay relative to control. The format is toxicity, cell-based. Particulars: hepg2, 0.5 h.
The subject of data set [23] is H9c2. Put plainly: Cardiotoxicity against rat H9c2 cells at 1.54 ppm incubated for 30 mins by LDH release based CytoTox 96 assay relative to control. Particulars: h9c2, 0.5 h. In kind it is toxicity, cell-based.

Molecules are shown by their SMILES. Activity calls are given as the source filed them. The rule behind the calls is not given here. A value given as a limit tells only on which side of the number the result lay.

On to `O=c1c(O)c(-c2ccc(O)c(O)c2)oc2cc(O)cc(O)c12` [QUERCETIN], for which the Activity in data set [1] is given as 1.56%; in [2], 1.74%; in data set [4], 12.93%. Besides, in data set [3], the inhibition entry was “inactive”.

On to `O=c1c(OCc2ccccc2)c(-c2ccc(OCc3ccccc3)c(O)c2)oc2cc(OCc3ccccc3)cc(O)c12`, for which, in [5], the inhibition was more than 50%.

In [5], `O=C(Oc1cc(O)c2c(=O)c(OC(=O)c3ccccc3)c(-c3ccc(OC(=O)c4ccccc4)c(O)c3)oc2c1)c1ccccc1` had an inhibition of more than 50%.

With `CC(=O)Oc1cc(O)c2c(=O)c(OC(C)=O)c(-c3ccc(OC(C)=O)c(O)c3)oc2c1`, the inhibition in data set [5] is more than 50%.

For `CCOc1cc(O)c2c(=O)c(OCC)c(-c3ccc(OCC)c(OCC)c3)oc2c1`, the inhibition entry in data set [6] is “Dose-dependent-effect”. The compound also had a 50% inhibitory concentration (IC50) in data set [7] of 5 µM. Moreover, the Activity in data set [8] came out at 5.5%; in data set [9] it was 0.11%; in data set [10], 1.47%.

As to `O=c1c(OCc2ccccc2)c(-c2ccc(OCc3ccccc3)c(OCc3ccccc3)c2)oc2cc(OCc3ccccc3)cc(O)c12`, the inhibition in data set [11] was less than 50%.

As to `C=CCOc1cc(O)c2c(=O)c(OCC=C)c(-c3ccc(OCC=C)c(OCC=C)c3)oc2c1`, the inhibition entry in data set [6] is “Dose-dependent-effect”. In data set [7], the IC50 came out at 2.22 µM. For the same compound, the Activity in [12] was determined as 0.04%; in [13], 0%; in data set [14], 1.83%.

`O=c1c(OCc2ccc(F)cc2)c(-c2ccc(OCc3ccc(F)cc3)c(OCc3ccc(F)cc3)c2)oc2cc(OCc3ccc(F)cc3)cc(O)c12`: the inhibition in data set [11] is less than 50%.

For `O=c1c(OCc2ccc(F)cc2)c(-c2ccc(OCc3ccc(F)cc3)c(O)c2)oc2cc(OCc3ccc(F)cc3)cc(O)c12`, the Activity is on record as 0.4% in data set [15], 1.21% in [16] and 1.29% in data set [17]. Besides, in data set [6], the inhibition entry is “Dose-dependent-effect”. The compound further showed an IC50 in [7] of 7.52 µM.

`CCCOc1cc(O)c2c(=O)c(OCCC)c(-c3ccc(OCCC)c(OCCC)c3)oc2c1`: the Activity in data set [18] stood at 1.05%; in data set [19] it was 0.39%; in data set [20] it was 1.71%. For the same compound, the inhibition result in [6] is “Dose-dependent-effect”. Moreover, half-maximal inhibition in data set [7] (IC50) was put at 25.7 µM.

`CC(=O)Oc1cc(O)c2c(=O)c(OC(C)=O)c(-c3ccc(OC(C)=O)c(OC(C)=O)c3)oc2c1` yielded an inhibition in [5] of more than 50%.

`CCOc1cc(O)c2c(=O)c(OCC)c(-c3ccc(OCC)c(O)c3)oc2c1`: the inhibition in [5] is more than 50%.

In data set [5], `CCC(=O)Oc1cc(O)c2c(=O)c(OC(=O)CC)c(-c3ccc(OC(=O)CC)c(OC(=O)CC)c3)oc2c1` displayed an inhibition of more than 50%.

As to `O=C(Oc1cc(O)c2c(=O)c(OC(=O)c3ccccc3)c(-c3ccc(OC(=O)c4ccccc4)c(OC(=O)c4ccccc4)c3)oc2c1)c1ccccc1`, in data set [11], the inhibition is less than 50%.

With `O=C1OC2(c3ccccc31)c1cc(I)c(O)c(I)c1Oc1c2cc(I)c(O)c1I` [ERYTHROSINE], the inhibition entry in data set [6] is “Dose-dependent-effect”. For the same compound, half-maximal inhibition in data set [7] (IC50) required 6.16 µM.

In data set [5], `CCCOc1cc(O)c2c(=O)c(OCCC)c(-c3ccc(OCCC)c(O)c3)oc2c1` registered an inhibition of more than 50%.

For the compound `C=CCOc1cc(O)c2c(=O)c(OCC=C)c(-c3ccc(OCC=C)c(O)c3)oc2c1`, in data set [5], the inhibition was more than 50%.

For the compound `CCC(=O)Oc1cc(O)c2c(=O)c(OC(=O)CC)c(-c3ccc(OC(=O)CC)c(O)c3)oc2c1`, the inhibition result in [6] is “Dose-dependent-effect”. In addition, in data set [7], 3.28 µM corresponded to half-maximal inhibition (IC50). The Activity came out at 0.26% in data set [21], 0.21% in data set [22] and 1.95% in [23].
